# Experimental data from PubChem BioAssay AID651740 (Broad Institute, 2012).
# Hit rate of the full screen: of about 5,600 compounds, about 1,200 (21%) were called active. Roughly 3% stayed inconclusive and do not appear here. The list is a sample of the results. Values without a mark were called inactive.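 The calls were made as follows: active = mean inhibition above about 95%, with at least 55% of replicates also reaching it (limit read from the data); inconclusive = meets just one of the two conditions; inactive = meets neither condition.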
# Test: inhibitors of intracellular T. cruzi replication, confirmation, NIH3T3 host cells, beta-gal parasites, cherry-pick, set 2 (AID 651740);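 also: plate controls were neutral control median for no effect and positive control median for full effect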
# Conditions: T. cruzi beta-gal in NIH3T3, GalScreen luminescence, 90 h; at 2.09 µM; stronger effect = higher value
# Outline: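 Material: mouse NIH/3T3 fibroblasts infected with beta-galactosidase T. cruzi Tulahuen C4; medium: DMEM plus 2% fetal bovine serum, 1% PSG; dosing: single point, 100 nL compound in DMSO pinned per well; times: ≥90 h infection with compound, 60 min read delay; signal: GalScreen lysis and luminescent beta-gal signal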
row,Compound,inhibition
1,C[C@H](CO)N1C[C@H](C)[C@H](CN(C)Cc2ccc(C(F)(F)F)cc2)Oc2ccc(NS(=O)(=O)c3ccc(Cl)cc3)cc2C1=O,74%
2,CCCNC(=O)N(C)C[C@@H]1Oc2ncc(C#Cc3ccccc3F)cc2C(=O)N([C@@H](C)CO)C[C@H]1C,94.5%
3,C[C@@H]1CN([C@@H](C)CO)C(=O)c2cc(NC(=O)Nc3ccc(C(F)(F)F)cc3)ccc2O[C@@H](C)CCCCO[C@H]1CN(C)C(=O)c1ccccc1,69.7%
4,COc1ccc(CN(C)C[C@H]2Oc3ccc(NS(=O)(=O)c4ccc(Cl)cc4)cc3CC(=O)N([C@@H](C)CO)C[C@H]2C)cc1,33.6%
5,O=S(=O)(Cc1ccccc1)N1CCCCN2[C@@H](CO)[C@H](c3ccc(-c4ccccc4)cc3)[C@@H]2C1,78.8%
6,C[C@H]1CN([C@@H](C)CO)S(=O)(=O)c2ccc(C3=CCCCC3)cc2O[C@@H]1CN(C)Cc1ccccc1,109% (active)
7,C[C@H](CO)N1C[C@H](C)[C@H](CN(C)C(=O)Nc2ccc(C(F)(F)F)cc2)OCCCC[C@H](C)Oc2ccc(NC(=O)C3CCCCC3)cc2C1=O,109% (active)
8,COc1cccc(S(=O)(=O)N2CCCCN3[C@H](CO)[C@H](c4ccc(C#CC5CC5)cc4)[C@H]3C2)c1,102% (active)
9,C[C@@H]1CCCCO[C@H](CN(C)S(=O)(=O)c2ccc(F)cc2)[C@H](C)CN([C@@H](C)CO)C(=O)c2cc(NS(=O)(=O)c3ccccc3)ccc2O1,47.8%
10,CN(C)C(=O)c1ccc(-c2ccc([C@@H]3[C@H](CO)N4CCCCN(S(C)(=O)=O)C[C@@H]34)cc2)cc1,17.3%
11,C[C@H](CO)N1C[C@H](C)[C@H](CN(C)S(=O)(=O)c2ccccc2)Oc2ncc(-c3cccc(C(F)(F)F)c3)cc2C1=O,47.5%
12,C[C@@H]1CN([C@H](C)CO)C(=O)c2cc(/C=C/c3ccccc3)cnc2O[C@@H]1CN(C)Cc1ccncc1,2.78%
13,C[C@@H]1CN([C@H](C)CO)C(=O)Cc2cc(NC(=O)c3ccncc3)ccc2O[C@H]1CN(C)Cc1ccc(-c2ccccc2)cc1,48.9%
14,C[C@@H]1CN([C@H](C)CO)C(=O)CCCn2nncc2CO[C@@H]1CN(C)Cc1ccc(C(=O)Nc2ccccc2N)cc1,59.4%
15,O=C(c1cnccn1)N1CC[C@@H]2[C@H](CO)Nc3ccc(-c4cccc(F)c4)cc3[C@@H]21,87.3%
16,C[C@H]1CN([C@@H](C)CO)S(=O)(=O)c2ccc(C3=CCCC3)cc2O[C@@H]1CN(C)Cc1ccccc1,68%
17,CC(C)CC#Cc1ccc2c(c1)O[C@H](CN(C)Cc1ccccc1F)[C@@H](C)CN([C@@H](C)CO)S2(=O)=O,113% (active)
